Source: PubChem BioAssay
APJ antagonist: antagonists of human APJ apelin receptor; P35414; CHO-K1 APJ beta-arrestin complementation, luminescence; inhibition, % at 20 µM; actives 0.32% (n = 330,000); AID 2521;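 active = inhibition above about 40% at 20 µM, limit read from the data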;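 also: cells challenged with 10 nM apelin-13 agonist together with compound; plate controls were apelin-13 plus DMSO wells for no effect and DMSO wells lacking apelin-13 for full effect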
Target sequence (P35414 whole entry, looked up): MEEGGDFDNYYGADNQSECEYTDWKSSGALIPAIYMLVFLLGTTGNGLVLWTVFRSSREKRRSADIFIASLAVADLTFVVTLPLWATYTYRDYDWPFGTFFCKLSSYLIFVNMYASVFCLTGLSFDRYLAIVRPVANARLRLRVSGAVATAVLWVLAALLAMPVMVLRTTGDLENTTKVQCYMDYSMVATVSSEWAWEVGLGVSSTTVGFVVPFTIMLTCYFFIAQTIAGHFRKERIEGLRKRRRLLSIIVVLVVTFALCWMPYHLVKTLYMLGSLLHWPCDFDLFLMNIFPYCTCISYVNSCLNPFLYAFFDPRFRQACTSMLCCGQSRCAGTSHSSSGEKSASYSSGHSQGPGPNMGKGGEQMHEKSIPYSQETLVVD
CXCR6 block: blocks human CXCR6 beta-arrestin recruitment; actives 0.36% (n = 360,000); O00574; inhibition, % at 20 µM; AID 602244; CHO-K1 PathHunter CXCR6 beta-arrestin, luminescence; in the data active = inhibition above about 34%, passing the limit was not always enough;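 also: antagonist mode with CXCL16 agonist at 10 nM final; 0% = 10 nM CXCL16 with DMSO and 100% = unstimulated wells without agonist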
Target sequence (O00574 whole entry, looked up): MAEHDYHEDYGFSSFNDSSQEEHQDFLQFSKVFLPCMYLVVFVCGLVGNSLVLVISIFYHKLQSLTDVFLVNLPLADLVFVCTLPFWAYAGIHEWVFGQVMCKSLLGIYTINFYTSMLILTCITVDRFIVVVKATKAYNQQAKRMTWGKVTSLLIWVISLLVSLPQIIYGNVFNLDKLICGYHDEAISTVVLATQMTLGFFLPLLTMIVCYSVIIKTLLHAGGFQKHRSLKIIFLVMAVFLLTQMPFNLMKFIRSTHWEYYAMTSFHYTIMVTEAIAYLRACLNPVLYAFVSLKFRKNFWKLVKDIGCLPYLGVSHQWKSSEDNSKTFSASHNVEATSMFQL
H9c2 TAG inh: triacylglycerol accumulation inhibition | actives 0.66% (n = 230,000) | inhibition, % at 12.5 µM | AID 651582 | H9c2 cells, Nile Red lipid (TAG) fluorescence; cells loaded with 200 µM oleic acid;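 active = pattern-corrected inhibition of lipid staining of at least 50% with the nuclear-stain viability signal not falling by more than 50%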;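 also: 0% = DMSO wells and 100% = triacsin C control wells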
EBI2 antag: antagonists of human EBI2 receptor; P32249; EBI2 beta-arrestin recruitment, luminescence, 7a,25-OHC stimulated; inhibition, % at 5 µM; actives 0.81% (n = 360,000); AID 651636; in the data active = inhibition above about 38%;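 also: enzyme fragment complementation signal reports receptor beta-arrestin coupling in cells; 0% = agonist plus DMSO wells and 100% = wells without agonist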
CCR6 antag: antagonists of human CCR6 receptor | CHO-K1 CCR6 PathHunter beta-arrestin, luminescence, CCL20-stimulated | inhibition, % at 20 µM | P51684 | actives 0.49% (n = 340,000) | AID 493098;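 active = compounds whose inhibition of the agonist-driven luminescence signal at 20 µM reaches about 50%, limit read from the data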;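 also: cells stimulated with CCL20 at 14 nM final; plate controls were DMSO with CCL20 for no effect and DMSO without agonist for full effect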
APJ ag: APJ receptor agonism | activation, % at 20 µM | AID 2520 | CHO-K1 APJ PathHunter beta-arrestin, luminescence; 0% DMSO wells, 100% apelin | actives 0.11% (n = 330,000);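 active = activation more than six SD over the plate average, tested at 20 µM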;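 also: 0% = DMSO alone and 100% = apelin-13 at 10 nM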
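Material: CHO-K1 APJ beta-arrestin complementation cell line; Input: cell density 1000 per well; Incubation: compound stimulation 90 min at 25 °C, detection 60 min; Signal: luminescence from split beta-galactosidase complementation, Galacton Star/Emerald II substrate; Controls: DMSO-only wells as negative, 10 nM Apelin-13 as positive control.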
EBI2 antag conf: confirmation of human EBI2 receptor antagonists. inhibition, % at 5 µM. actives 29% (n = 2,400). shares compounds with EBI2 antag. EBI2 beta-arrestin luminescence, 7a,25-OHC antagonism;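 active = inhibition of at least 50%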
EBI2 agonist: counter-screen for EBI2 antagonists: EBI2 agonist activity. shares compounds with EBI2 antag. EBI2-expressing cells, agonist mode, luminescence, 60 min; 0% vehicle, 100% 7α,25-dihydroxycholesterol control. activation, % at 5 µM. 2,400 tested, under 10 active;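 active = activation of at least 50%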
bGal counter: beta-galactosidase inhibition counter-screen | shares compounds with EBI2 antag | purified beta-galactosidase, luminescent Galacton Star, 15 min | inhibition, % at 5 µM | actives 1% (n = 2,400);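 active = replicate-average signal at least 3 plate SD below neutral wells, shown as high inhibition, flagging enzyme-inhibiting false positives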;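 also: 0% = DMSO wells with enzyme and 100% = wells lacking enzyme; higher means stronger loss of beta-gal luminescence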
Numbers without * were called inactive; x = no result given. In the library only some 1.9% were active in any assay of this set; here they are far more common.

SMILES | APJ antagonist | CXCR6 block | H9c2 TAG inh | EBI2 antag | CCR6 antag | APJ ag | EBI2 antag conf | EBI2 agonist | bGal counter
COc1ccc(OCC(O)COc2ccc(OC)cc2)cc1 | 5 | -13 | -19 | 72* | -8 | 2 | 60* | 1 | 8
Cc1ccc2cc3c(N)c(C(=O)N4CCOCC4)sc3nc2c1 | 19 | 0 | 21 | -12 | 6 | -6 | x | x | x
Cc1ccc2oc(C(=O)N3CCC(N4CCSCC4)CC3)c(C)c2c1 | 4 | -6 | x | 71* | 2 | -4 | 46 | 2 | 4
COc1ccc(-c2nnc(SCc3nnc(-c4ccc(Cl)cc4)o3)n2-c2ccccc2)cc1 | -2 | 0 | 12 | 74* | 15 | -1 | 44 | -1 | -13
O=c1[nH]c(C2CCN(S(=O)(=O)/C=C/c3ccccc3)CC2)nc2c1nnn2Cc1ccc(F)cc1 | 9 | -3 | x | 48* | 5 | -2 | 33 | 0 | 7
C#CCN(C[C@@H]1[C@@H](OC(=O)NCc2ccccc2)[C@@H](OC(=O)NCc2ccccc2)CN(C(=O)OC(C)C)N1C(=O)OC(C)C)S(=O)(=O)c1ccc(C)cc1 | x | -6 | 22 | 14 | x | x | x | x | x
OC(COc1ccc(Br)cc1)Cn1ccnc1 (centres undefined) | 2 | 4 | x | 7 | 4 | -2 | x | x | x
CCN(CC)c1ccc(NC(=O)COc2ccc(C)cc2)cc1 | -8 | -8 | x | 48* | 11 | 1 | 5 | -1 | -13
O=C(Nc1ccc(-c2csc(Nc3ccc(Cl)cc3)n2)cc1)c1cccc(C(F)(F)F)c1 | -41 | x | x | x | -4 | 7 | x | x | x
CN1CCC(N(C)S(=O)(=O)c2ccc(NC(=O)COc3ccc(Cl)cc3)cc2)CC1 | -1 | -2 | 4 | 54* | 25 | -1 | 29 | 1 | 6
Oc1cccc(Oc2ncc(C(F)(F)F)cc2Cl)c1 | 0 | -5 | -10 | 2 | -12 | -2 | x | x | x
C=C(C)C1Cc2c(C)nn(-c3cccc4ccccc34)c2C1 (centres undefined) | 17 | -3 | x | 32* | 10 | -2 | 41 | -1 | 8
CC(C)C[C@H](NC(=O)C1CCN(C(=O)[C@H](Cc2ccccc2)NC(=O)OC(C)(C)C)CC1)C(=O)O | 7 | -5 | x | -4 | 7 | -1 | x | x | x
Cc1ccc(/C=C/C(=O)NN2CCN(C)CC2)cc1 | 8 | -2 | 8 | 64* | 2 | -1 | 39 | -1 | -7
O=CN1CCN(C(=O)c2cc3cc(Cl)ccc3[nH]2)CC1 | 9 | -4 | x | 59* | -7 | 0 | 39 | -2 | -7
O=C1CCN(Cc2ccccc2)C=C1c1ccc(Br)cc1 | 7 | -8 | 3 | 84* | 22 | 0 | 67* | -1 | -6
c1ccc(-c2cn(-c3ccccc3)c3ncnc(NCCCN4CCOCC4)c23)cc1 | 13 | 8 | -5 | 62* | 10 | 0 | 18 | -1 | -10
NC(=NC1CCCCC1)NS(=O)(=O)c1ccccc1 | 3 | -3 | x | -4 | 4 | 0 | x | x | x
O=C(CSc1nnc(COc2ccc(F)cc2)o1)N1c2ccccc2CCc2ccccc21 | 6 | 16 | x | 51* | 15 | 1 | 24 | 0 | 7
COc1ccc(/C=N/N2C(=O)CSC2=S)cc1 | -10 | -8 | x | -9 | 9 | 9 | x | x | x
CCOC(=O)c1c(SC)n(-c2ccccc2)c(=S)n(-c2ccccc2)c1=O | x | 8 | x | -8 | 10 | x | x | x | x
COc1ccc2oc(C(=O)N3CCN(C/C=C/c4ccccc4)CC3)c(C)c2c1 | 3 | 5 | -4 | 46* | 6 | 3 | 30 | 0 | -11
O=C(/C=C/c1ccc2ccccc2n1)N1CCN(S(=O)(=O)c2ccccc2F)CC1 | 5 | -2 | -6 | 55* | 6 | -1 | 41 | 0 | -17
COc1ccc(S(=O)(=O)N2CC(=O)Nc3ccccc32)cc1C | 11 | 0 | -3 | -4 | 1 | 2 | x | x | x
CCn1cc(C(=O)NN)c(=O)c2cc(F)c(NC3CCCCC3)cc21 | 6 | 7 | x | 91* | 3 | 1 | 62* | 1 | 1
SMILES | APJ antagonist | CXCR6 block | H9c2 TAG inh | EBI2 antag | CCR6 antag | APJ ag | EBI2 antag conf | EBI2 agonist | bGal counter
O=C(O)/C=C/C(=O)NNc1ncnc2ccccc12 | -18 | -6 | -2 | -5 | 4 | -6 | x | x | x
CC(=O)NC(c1ccccc1)c1nc(-c2ccc(Cl)cc2)cs1 (centres undefined) | x | -2 | 10 | 3 | x | x | x | x | x
Cc1nn(-c2ccccc2)c(Cl)c1C(=O)OCC(=O)NCCc1ccccc1 | 9 | 6 | -6 | 23 | 6 | 0 | x | x | x
Cc1ccc(/C=C/C(=O)N2CCN(S(=O)(=O)c3ccc(C)c(C)c3)CC2)o1 | 0 | 15 | x | 26 | 6 | 0 | x | x | x
CN(C)c1ccc(C(=O)C=Cc2ccc([N+](=O)[O-])cc2)cc1 | x | -7 | 0 | 53* | x | x | 27 | 0 | -8
COc1cccc(C(=O)Nc2sc3c(c2C#N)CCN(C(C)=O)C3)c1 | -13 | 0 | x | -3 | 16 | -7 | x | x | x
COc1ccc(OCC(=O)N2CCN(S(=O)(=O)c3ccccc3[N+](=O)[O-])CC2)cc1 | -1 | -6 | 8 | 83* | 11 | -1 | 61* | 0 | -17
COc1ccc(OCC(O)Cn2cnc(-c3ccc(Br)cc3)c2)cc1 (centres undefined) | 2 | -10 | -3 | 48* | -9 | -3 | 40 | 1 | 6
OC(COc1ccc(Cl)cc1)CSc1ccccn1 (centres undefined) | 6 | -7 | x | 52* | 18 | -3 | 32 | 1 | 3
CN1CCS/C1=C\C=C1/SC(=S)N(CC(=O)O)C1=O | x | 21 | -3 | 11 | 32 | x | x | x | x
Cc1cc(Cl)ccc1Oc1ncnc2oc(-c3ccccc3)cc12 | -4 | -3 | x | 53* | 4 | -6 | 38 | 0 | 2
COc1ccccc1/C=C/C=N/NC(=O)CCn1cnc2ccccc21 | 3 | -43 | 9 | 11 | -3 | 0 | x | x | x
S=C1NCCc2ccccc2C1c1ccccc1 (centres undefined) | 19 | 12 | -5 | -1 | 31 | -5 | x | x | x
COc1cccc(OCC(=O)N2CCCc3ccccc32)c1 | 16 | -1 | x | 10 | 12 | 0 | x | x | x
CN(Cc1ccco1)c1ncnc2ccc(-c3ccc4c(ccn4C)c3)cc12 | 4 | -1 | 11 | -7 | 2 | -4 | x | x | x
COc1ccc2[nH]c(C(=O)N3CCN(Cc4ccccc4)CC3)cc2c1OC | 16 | -3 | x | 52* | 6 | -5 | 17 | 0 | -10
